Compound activity from PubChem.
CAL PDZ FP-1 = blocks peptide binding to the human CAL PDZ domain. inhibition, % at 24.9 µM. 300,000 compounds, 0.92% hits. purified CAL PDZ, TMR-peptide fluorescence polarization, 1 h. Q9HD26;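 active = mean inhibition of at least 30% with at least half of replicates also reaching 30%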
SR-BI uptake up = SR-BI HDL lipid transfer activation; CHO ldlA[mSR-BI] cells, DiI-HDL uptake fluorescence, 3 h; 100 = double the neutral-control signal; activation, % at 12.5 µM; 320,000 compounds, 0.096% hits;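 active = mean replicate activation of at least 60% and every replicate at or above 60%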
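system = CHO ldlA[mSR-BI] cells, LDL receptor-null, SR-BI overexpressing | medium = Ham's F12 with 0.5% BSA, HEPES 25 mM, pH 7.4 | probe or stimulus = DiI-HDL 10 µg/mL | compound dosing = single-point compound dose | incubation = compound exposure 3 h, 37 °C | technique = DiI fluorescence, bottom read | read-out = cell-associated DiI fluorescence as measure of HDL uptake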
CAL PDZ FP-2 = inhibitors of human CAL PDZ peptide binding. AID 504414. Q9HD26. 330,000 compounds, 0.02% hits. inhibition, % at 20 µM. purified CAL PDZ, TMR-peptide fluorescence polarization, 1 h;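 active = highest replicate inhibition of at least 40%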
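material = purified tagged CAL PDZ domain construct (CerCALP) | buffer or medium = sodium phosphate/NaCl buffer pH 7.4 with TCEP, IgG, Thesit | reagent = TMR-labelled reporter peptide T*-PRC34 bound in PDZ groove | incubation = 1 h room-temperature incubation prior to read | measured by = fluorescence polarization (mP) | evaluation = percent inhibition from loss of millipolarization | control set = unlabelled peptide and DMSO controls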
SR-BI HDL uptake = inhibitors of mouse SR-BI mediated HDL lipid uptake | Q61009 | ldlA[mSR-BI] CHO cells, DiI-HDL uptake fluorescence, 3 h | inhibition, % at 12.5 µM | 320,000 compounds, 0.96% hits;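 active = mean replicate inhibition of at least 70% and a set share of replicates each scoring 70 or more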
Target sequence (Q61009 whole entry, looked up): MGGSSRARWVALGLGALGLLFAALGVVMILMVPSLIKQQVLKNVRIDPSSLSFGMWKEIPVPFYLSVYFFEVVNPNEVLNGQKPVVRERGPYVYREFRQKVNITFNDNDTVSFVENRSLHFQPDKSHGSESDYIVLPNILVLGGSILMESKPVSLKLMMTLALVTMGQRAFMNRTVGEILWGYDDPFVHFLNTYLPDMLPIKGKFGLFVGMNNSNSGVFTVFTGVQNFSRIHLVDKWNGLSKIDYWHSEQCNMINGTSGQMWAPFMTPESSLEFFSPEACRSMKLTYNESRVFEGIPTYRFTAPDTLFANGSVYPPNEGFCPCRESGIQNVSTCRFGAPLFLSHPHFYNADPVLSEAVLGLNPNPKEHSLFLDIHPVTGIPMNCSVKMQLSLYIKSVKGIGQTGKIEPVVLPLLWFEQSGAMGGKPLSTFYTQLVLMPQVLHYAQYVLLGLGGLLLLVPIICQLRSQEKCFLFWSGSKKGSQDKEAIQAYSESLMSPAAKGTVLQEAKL
ATG4B inhibitor = ATG4B (human) cysteine protease inhibition. ATG4B cleavage of LC3-PLA2, NBD-HPC fluorescence, 1 h. inhibition, % at 8.33 µM. 340,000 compounds, 0.51% hits. AID 504462; in the data active = inhibition above about 40%
ATG4B conf = ATG4B (human) inhibition, single-dose confirmed; shares compounds with ATG4B inhibitor; ATG4B protease fluorescent substrate cleavage assay; inhibition, % at 8.33 µM; 320 compounds, 92% hits; AID 504757; in the data active = inhibition above about 39%
PLA2 ctr = inhibits human PLA2, flagging false ATG4B inhibitors; shares compounds with ATG4B inhibitor; purified PLA2, NBD-C6-HPC fluorescence, 45 min; inhibition, % at 8.33 µM; 1,600 compounds, 66% hits; AID 588402; in the data active = inhibition above about 50%
Target sequence (P04054 whole entry, looked up): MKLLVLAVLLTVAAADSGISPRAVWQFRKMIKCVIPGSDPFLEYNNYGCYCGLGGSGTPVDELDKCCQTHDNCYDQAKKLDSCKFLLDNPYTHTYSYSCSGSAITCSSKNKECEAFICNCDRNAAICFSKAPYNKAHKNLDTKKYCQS
Large screens that a line does not name were inactive (follow-up assays come after a bar, where shown). Compounds with a hit are over-represented: about 2.3% of the library has one in this group of screens.

CCOc1ccccc1Nc1nc(N)nc(CSc2nccc(C)n2)n1	none (no result: CAL PDZ FP-2)
COc1ccc(C(C)=O)cc1CSCC(=O)O	none
Cc1ccc(-c2nc3ccccc3[nH]2)cc1NC(=S)NC(=O)c1ccccc1Br	ATG4B inhibitor 41 | PLA2 ctr 61
COc1ccc(N/C(=C2\CCCC2=O)C2CCCCC2)cc1	ATG4B inhibitor 56 | PLA2 ctr 60
COc1ccc(C2(C)NC(=O)N(CC(=O)Nc3ccc4ccccc4c3)C2=O)cc1OC (configuration not stated)	none
Brc1ccc2[nH]c3c(N4CCc5ccccc5C4)ncnc3c2c1	ATG4B inhibitor 48 (no result: CAL PDZ FP-1, SR-BI uptake up, CAL PDZ FP-2, SR-BI HDL uptake) | PLA2 ctr 63
COCCN=c1scc(-c2cc(OC)c(OC)c(OC)c2)n1/N=C/c1c(C)[nH]c2ccccc12	SR-BI HDL uptake 92, ATG4B inhibitor 43 | PLA2 ctr 71
O=C(Cn1nnc(-c2ccc(S(=O)(=O)N3CCCC3)cc2)n1)Nc1ccccc1-n1cccc1	ATG4B inhibitor 54 (no result: CAL PDZ FP-1) | PLA2 ctr 62
COc1ccc(NC(=O)CCOc2ccc(C)cc2)c(OC)c1	none
CCCc1nc(SCC(=O)N2c3ccccc3CC2C)c2c(C)c(C)sc2n1 (configuration not stated)	ATG4B inhibitor 69 | PLA2 ctr 81
CC(C)CN(C(=O)COC(=O)CCc1nc2ccccc2s1)c1c(N)n(Cc2ccccc2)c(=O)[nH]c1=O	none
CC(=O)Nc1sc(C)c(C)c1C(=O)Nc1ccc(C)cc1	none
Cc1ccc(C(=O)NNC(=O)c2cccc(S(=O)(=O)N3CCOCC3)c2)cc1	none (no result: SR-BI uptake up)
Cc1cccc(C)c1N(C(=O)c1ccco1)C(C(=O)NC1CCCC1)c1ccncc1 (configuration not stated)	none (no result: CAL PDZ FP-1, SR-BI uptake up, SR-BI HDL uptake)
CCOc1cc(Br)c(Br)c(C=Nc2ccc(NC(C)=O)cc2)c1O	ATG4B inhibitor 66.2 | PLA2 ctr 54.5
NC(=O)/C(=C/c1ccco1)NC(=O)/C=C/c1ccccc1	ATG4B inhibitor 49.8 | PLA2 ctr 68.3
O=C(CN1C(=O)COc2ccccc21)Nc1ccccc1F	none
Cc1nc(S/C(=C\c2ccc(OCc3ccccc3Cl)cc2)C(=O)O)n[nH]1	ATG4B inhibitor 94 | PLA2 ctr 83
Cc1noc(C)c1COc1ccccc1C(=O)NC1CCC(C)CC1 (configuration not stated)	none
Cc1ccc(CSCCNC(=O)CSc2ccccc2)cc1	none
Cc1ccc(N(CC(=O)NCc2ccco2)C(=O)CCC(=O)Nc2nccs2)cc1	none (no result: SR-BI uptake up, SR-BI HDL uptake)
CCN(Cc1ccc2c(c1)OCO2)C(=O)CSc1nc(C)nc2sc(C)c(C)c12	ATG4B inhibitor 58 | PLA2 ctr 75
COc1ccc(-c2csc(NC(=O)CCCc3nc4ccccc4c(=O)[nH]3)n2)cc1OC	none
O=C(Nc1cccc(S(=O)(=O)N2CCOCC2)c1)c1ccc(Cl)c([N+](=O)[O-])c1	none
Cc1ccc(F)cc1CNC(=O)c1cc(COc2ccc3ncccc3c2)on1	ATG4B inhibitor 61 | PLA2 ctr 68
O=S1(=O)N(Cc2ccccc2F)CCCN1Cc1c(F)cccc1Cl	ATG4B inhibitor 68 | PLA2 ctr 83
O=c1[nH]c(NNC(=S)NCc2ccccc2)nc2c1C1(CCCCC1)Cc1ccccc1-2	ATG4B inhibitor 72 | PLA2 ctr 79
Cc1nc2c(C(=O)NCCc3ccccc3Cl)c[nH]n2c(=O)c1Cl	ATG4B inhibitor 42.9 | PLA2 ctr 56.7
CC(C)c1ccc(CN2CCN(C(=O)CSc3nnnn3C3CC3)CC2)cc1	none
O=C(O)c1cc(O)c2c(c1)[C@H]([C@H]1c3cc(C(=O)O)cc(O)c3C(=O)c3c(O[C@@H]4O[C@H](CO)[C@@H](O)[C@H](O)[C@H]4O)cccc31)c1cccc(OC3O[C@H](CO)[C@@H](O)[C@H](O)[C@H]3O)c1C2=O (some centres not stated)	ATG4B inhibitor 95.0 | PLA2 ctr inactive
O=C(O)c1cccc2c(-c3ccccc3)c(-c3ccccc3)[nH]c12	ATG4B inhibitor 69 | PLA2 ctr 75
Cc1ccc(/C=N/NC(=O)COc2ccc(Cl)c(C)c2)o1	none (no result: SR-BI uptake up, SR-BI HDL uptake)
CN(Cc1cnccn1)Cc1nc(Cc2ccccc2Cl)no1	none
Cc1ccc(-c2nc3ccccc3[nH]2)cc1NC(=O)c1ccc2c(c1)OCO2	none
CCCCCCOc1ccc(N2C(=O)CC(S/C(N)=N/N=C(\C)c3cccs3)C2=O)cc1 (configuration not stated)	ATG4B inhibitor 49 | ATG4B conf 61 | PLA2 ctr inactive
Cc1cccc(Cn2c(C)c(C)c3cc(C(=O)NCCN4CCOCC4)ccc32)c1	none
CN(Cc1c(C(=O)N/N=C/c2cc(F)ccc2F)nnn1-c1nonc1N)C1CCCCC1	none
O=C(COC(=O)c1cc(Cl)ccc1[N+](=O)[O-])NCc1ccc(Cl)cc1Cl	ATG4B inhibitor 52.4 | ATG4B conf 64.9 | PLA2 ctr inactive
Cc1noc(C)c1COc1ccc(C(=O)OCC(=O)NCc2ccccc2Cl)cc1	ATG4B inhibitor 45 | ATG4B conf 64 | PLA2 ctr inactive
COc1ccc(/C=C2\CCC(C3CCCC3)C2=O)cc1Cn1cccn1 (configuration not stated)	ATG4B inhibitor 68 | PLA2 ctr 65
COc1ccc(CNC(=O)c2nc(S(=O)(=O)Cc3ccccc3)ncc2Cl)cc1	none
O=C(COC(=O)C1CCN(c2ccc(C(F)(F)F)cn2)CC1)Nc1ncc(Cl)cc1Cl	none
COC(=O)c1cc(OC)c(OC)cc1NC(=O)Nc1ccccc1OC	none
CC1CCC(NCCNC(=O)c2ccco2)CC1 (configuration not stated)	none (no result: CAL PDZ FP-1, SR-BI uptake up, SR-BI HDL uptake)
CC(C)CN(C(=O)COc1ccc(Br)cc1C=O)C1CCS(=O)(=O)C1 (configuration not stated)	ATG4B inhibitor 45 | PLA2 ctr 53
O=C(CN1C(=O)c2ccccc2S1(=O)=O)NC(Nc1ccccc1F)C(Cl)(Cl)Cl (configuration not stated)	none
COc1ccccc1C(=O)Oc1ccc2ccc(=O)oc2c1	none (no result: SR-BI uptake up, SR-BI HDL uptake)
COC(=O)C1=C(C)Nc2nc(SCc3ccccc3)[nH]c(=O)c2C1c1cccs1 (configuration not stated)	ATG4B inhibitor 53 (no result: CAL PDZ FP-1) | PLA2 ctr inactive
Cc1ccc(CNC(=O)C2CCCN(c3ncnc4c3nc3n4CCCCC3)C2)cc1 (configuration not stated)	none
CC1CCCN(C(=O)c2ccc3c(=O)n(Cc4ccc5c(c4)OCO5)c(=S)[nH]c3c2)C1 (configuration not stated)	ATG4B inhibitor 85.2 (no result: CAL PDZ FP-1) | PLA2 ctr 62.4
CCOC(=O)c1c(N2C(=O)Nc3cc(Cl)c(Cl)cc3N2O)sc2c1CCCCC2	ATG4B inhibitor 77 | PLA2 ctr 92
